Data from ChEMBL document CHEMBL2384970, “Development of peptidomimetic boronates as proteasome inhibitors” (Eur J Med Chem, 2013).
The source made the active and inactive calls. The calls are words filed in the database; no cut-off is given here.

Experiments:
[1] = molecular target: Proteasome Macropain subunit (Homo sapiens) (UniProt P49721); assay: Inhibition of human 20S proteasome trypsin like activity using Boc-Leu-Leu-Arg-Arg-AMC as substrate at 20 uM measured over 10 mins by fluorescence assay; details: in the assay text read “Boc-Leu-Arg-Arg-AMC” for “Boc-Leu-Leu-Arg-Arg-AMC”
Summary of the method: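 Tryptic activity of human erythrocyte 20S proteasome at 0.0025 mg mL1, 30 °C, in 50 mM Tris pH 7.4, 50 mM NaCl, 0.5 mM EDTA, 0.03% SDS, 7.5% DMSO. Compound at […]. Boc-Leu-Arg-Arg-AMC at […]. Continuous 10-min fluorescence reading (ex 380/em 460 nm) against a DMSO control.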

[2] = molecular target: T1, Proteasome Macropain subunit MB1 (Homo sapiens, UniProt P28074); assay: Inhibition of human 20S proteasome chymotrypsin like activity using Suc-Leu-Leu-Val-Tyr-AMC as substrate measured over 10 mins by fluorescence assay
T1 sequence (P28074 whole entry): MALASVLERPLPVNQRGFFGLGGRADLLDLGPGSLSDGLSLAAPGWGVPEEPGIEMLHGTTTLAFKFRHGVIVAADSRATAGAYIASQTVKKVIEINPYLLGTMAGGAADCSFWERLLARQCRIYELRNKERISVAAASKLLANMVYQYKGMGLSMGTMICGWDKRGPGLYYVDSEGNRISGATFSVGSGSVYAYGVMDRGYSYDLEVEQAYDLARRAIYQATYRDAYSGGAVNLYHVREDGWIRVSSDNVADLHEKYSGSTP

[3] = molecular target: T2, Proteasome Macropain subunit MB1 (Homo sapiens) (UniProt P28074); assay: Inhibition of human 20S proteasome chymotrypsin like activity using Suc-Leu-Leu-Val-Tyr-AMC as substrate at 20 uM measured over 10 mins by fluorescence assay relative to control
T2 sequence (whole entry): T1 sequence (P28074 whole entry)
Summary of the method: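 Screening run at a single […] inhibitor concentration against purified human erythrocyte 20S proteasome, using an equal amount of DMSO as the negative control. AMC fluorescence read at ex 380/em 460 nm continuously for 10 min.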

[4] = Inhibition of bovine pancreatic alpha-chymotrypsin using Suc-Leu-Leu-Val-Tyr-AMC as substrate measured over 10 mins by fluorescence assay; design: species or system Bos taurus
Summary of the method: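 Bovine pancreatic alpha-chymotrypsin ([…] as printed) incubated at 20 °C with test compound in 50 mM Tris pH 8.0, 100 mM NaCl, 5 mM EDTA, 7.5% DMSO. Substrate at […] final. Product release followed over 10 min. Ki obtained from progress curves fitted to a 4-parameter IC50 equation and corrected for substrate.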

Homo sapiens = species: Homo sapiens; assay: Selectivity ratio of Ki for human 20S proteasome post-glutamyl peptide hydrolyzing activity to Ki for human 20S proteasome chymotrypsin like activity
Proteasome component C5 = molecular target: T3, Proteasome component C5 (Homo sapiens, UniProt P20618); assay: Inhibition of human 20S proteasome post-glutamyl peptide hydrolyzing activity using Z-Leu-Leu-Glu-AMC as substrate measured over 10 mins by fluorescence assay
T3 sequence (P20618 whole entry): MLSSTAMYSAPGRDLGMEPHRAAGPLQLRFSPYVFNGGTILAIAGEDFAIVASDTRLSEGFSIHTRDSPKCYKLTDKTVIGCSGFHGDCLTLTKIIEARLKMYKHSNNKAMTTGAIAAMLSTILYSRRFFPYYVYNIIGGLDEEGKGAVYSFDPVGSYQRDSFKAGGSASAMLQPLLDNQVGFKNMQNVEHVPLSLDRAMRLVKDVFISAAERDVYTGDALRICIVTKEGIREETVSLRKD

Chain of Proteasome Macropain subunit (Homo sapiens) (P49721 whole entry): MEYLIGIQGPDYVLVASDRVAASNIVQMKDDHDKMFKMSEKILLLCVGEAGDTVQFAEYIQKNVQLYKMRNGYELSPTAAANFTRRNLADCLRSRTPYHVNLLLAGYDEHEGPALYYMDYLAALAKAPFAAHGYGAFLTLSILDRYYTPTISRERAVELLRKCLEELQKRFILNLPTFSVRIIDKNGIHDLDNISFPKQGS

SMILES	inhibition [1]	Ki [2]	inhibition [3]	Ki [4]	Ratio Ki (Homo sapiens)	Ki (Proteasome component C5)
CC(C)C[C@H](NC(=O)Cn1ccc2c(c1=O)CCCN2C)B(O)O	inactive	1620 nM	> 40%	–	–	–
CC(C)C[C@H](NC(=O)Cn1ccc(Nc2ccccc2)cc1=O)B(O)O	inactive	98 nM	> 40%	12700 nM	52	–
CC(C)C[C@H](NC(=O)[C@H](Cc1ccccc1)NC(=O)c1cnccn1)B(O)O	–	–	> 40%	–	–	–
CC(C)C[C@H](NC(=O)Cn1ccc(N2CCCCC2)cc1=O)B(O)O	inactive	300 nM	> 40%	–	–	–
C=CCN1CCN(c2ccn(CC(=O)N[C@@H](CC(C)C)B(O)O)c(=O)c2)CC1	inactive	5900 nM	> 40%	–	–	Not Active
CC(C)C[C@H](NC(=O)[C@H](C)n1ccc2ncccc2c1=O)B(O)O	inactive	1340 nM	> 40%	9160 nM	10	–
CC(C)C[C@H](NC(=O)Cn1cc(Br)c2ncccc2c1=O)B(O)O	inactive	170 nM	> 40%	–	–	–
CC(C)C[C@H](NC(=O)Cn1ccc(N2CCOCC2)cc1=O)B(O)O	inactive	1450 nM	> 40%	–	–	–
CC(C)C[C@H](NC(=O)Cn1ccccc1=O)B(O)O	inactive	260 nM	> 40%	–	5.3	–
CC(C)C[C@H](NC(=O)Cn1ccc2ncccc2c1=O)B(O)O	inactive	440 nM	> 40%	–	–	–
CCN(CC)c1ccn(CC(=O)N[C@@H](CC(C)C)B(O)O)c(=O)c1	inactive	800 nM	> 40%	–	5.5	–
CC(C)C[C@H](NC(=O)Cn1ccc(N2CCN(C)CC2)cc1=O)B(O)O	inactive	–	30%	–	–	–
